Results: ChEMBL document CHEMBL3877249, “Novel 2-aryl-4-(4'-hydroxyphenyl)-5H-indeno[1,2-b]pyridines as potent DNA non-intercalative topoisomerase catalytic inhibitors” (Eur J Med Chem, 2017)
The source made the active and inactive calls. No cut-off for these calls is given here.

Key:
[1] = biological target: DNA topoisomerase 2-alpha (Homo sapiens) (UniProt P11388); assay: Inhibition of human DNA topoisomerase-2alpha ATPase activity at 300 uM using supercoiled pBR322 DNA as substrate after 1 hr by malachite green dye based assay relative to control
Method in brief: (§1)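 Topo IIα ATPase: 4 units of enzyme with 100 ng supercoiled pBR322 and 250 µM ATP in 10 mM Tris-HCl pH 7.9, 50 mM NaCl, 50 mM KCl, 5 mM MgCl2, 0.1 mM EDTA, 15 µg/mL BSA at 37 °C for 1 h. Malachite green reagent was then added for 30 min at room temperature, and released phosphate was read at 620 nm.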

[2] = biological target: DNA topoisomerase 2-alpha (Homo sapiens) (UniProt P11388); assay: Inhibition of human DNA topoisomerase-2alpha ATPase activity at 200 uM using supercoiled pBR322 DNA as substrate after 1 hr by malachite green dye based assay relative to control; method in brief: as §1
[3] = biological target: DNA topoisomerase 2-alpha (Homo sapiens) (UniProt P11388); assay: Inhibition of human DNA topoisomerase-2alpha ATPase activity at 400 uM using supercoiled pBR322 DNA as substrate after 1 hr by malachite green dye based assay relative to control; method in brief: as §1
[4] = Antiproliferative activity against HEK293 cells after 72 hrs by CCK8 assay; type: cell-based; details: Homo sapiens, HEK293, 72 h
Method in brief: (§2)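 Cells seeded at 2–4 × 10^4 per well, grown overnight in medium with 10% FBS at 37 °C and 5% CO2. After 4 h FBS starvation they were exposed to graded compound concentrations for 72 h. CCK-8 was added for a further 4 h and absorbance read at 450 nm. IC50 came from a four-parameter logistic fit.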

[5] = biological target: DNA topoisomerase 2-alpha (Homo sapiens) (UniProt P11388); assay: Inhibition of human DNA topoisomerase-2alpha at 100 uM using supercoiled pBR322 DNA as substrate after 30 mins by ethidium bromide staining based agarose gel electrophoresis relative to control
Method in brief: (§3)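 Human topo IIα, 1 unit set by full relaxation of pBR322, with 100 ng pBR322 for 30 min in 10 mM Tris-HCl pH 7.9, 50 mM NaCl, 5 mM MgCl2, 1 mM EDTA and BSA. Stop was with EDTA. Screening was at 100 µM, with retest at 20 µM if inhibition exceeded 30%. Gel was 1% agarose at 25 V for 4 h in TAE, stained with ethidium bromide. Mean ± S.D. from three experiments in triplicate.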

[6] = biological target: DNA topoisomerase 2-alpha (Homo sapiens) (UniProt P11388); assay: Inhibition of human DNA topoisomerase-2alpha at 500 uM using supercoiled pBR322 DNA as substrate after 20 mins by ethidium bromide staining based agarose gel electrophoresis relative to control
Homo sapiens [7] = species: Homo sapiens; assay: Inhibition of DNA topoisomerase catalytic activity in human T47D nuclear extract at 20 uM using supercoiled pBR322 DNA as substrate after 24 hrs by ethidium bromide staining based agarose gel electrophoresis relative to control
Method in brief: (§4)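 T47D cells at 5 × 10^5 per 60 mm dish were grown to 80% confluence, washed with FBS-free medium and treated 24 h. Nuclear extracts were prepared in HEPES/MgCl2/KCl/DTT/NP40 buffer, then extracted with NaCl buffer. The amount of extract that fully relaxes 100 ng pBR322 at 37 °C in 20 min was set as the unit. Products were run on agarose in TAE and stained with ethidium bromide (0.5 µg/mL).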

[8] = Antiproliferative activity against human DU145 cells after 72 hrs by CCK8 assay; type: functional, cell-based; details: DU-145, 72 h; method in brief: as §2
[9] = biological target: T1, DNA topoisomerase 1 (Homo sapiens) (UniProt P11387); assay: Inhibition of human DNA topoisomerase-1 at 100 uM using supercoiled pBR322 DNA as substrate after 30 mins by ethidium bromide staining based agarose gel electrophoresis relative to control
T1 sequence (whole entry): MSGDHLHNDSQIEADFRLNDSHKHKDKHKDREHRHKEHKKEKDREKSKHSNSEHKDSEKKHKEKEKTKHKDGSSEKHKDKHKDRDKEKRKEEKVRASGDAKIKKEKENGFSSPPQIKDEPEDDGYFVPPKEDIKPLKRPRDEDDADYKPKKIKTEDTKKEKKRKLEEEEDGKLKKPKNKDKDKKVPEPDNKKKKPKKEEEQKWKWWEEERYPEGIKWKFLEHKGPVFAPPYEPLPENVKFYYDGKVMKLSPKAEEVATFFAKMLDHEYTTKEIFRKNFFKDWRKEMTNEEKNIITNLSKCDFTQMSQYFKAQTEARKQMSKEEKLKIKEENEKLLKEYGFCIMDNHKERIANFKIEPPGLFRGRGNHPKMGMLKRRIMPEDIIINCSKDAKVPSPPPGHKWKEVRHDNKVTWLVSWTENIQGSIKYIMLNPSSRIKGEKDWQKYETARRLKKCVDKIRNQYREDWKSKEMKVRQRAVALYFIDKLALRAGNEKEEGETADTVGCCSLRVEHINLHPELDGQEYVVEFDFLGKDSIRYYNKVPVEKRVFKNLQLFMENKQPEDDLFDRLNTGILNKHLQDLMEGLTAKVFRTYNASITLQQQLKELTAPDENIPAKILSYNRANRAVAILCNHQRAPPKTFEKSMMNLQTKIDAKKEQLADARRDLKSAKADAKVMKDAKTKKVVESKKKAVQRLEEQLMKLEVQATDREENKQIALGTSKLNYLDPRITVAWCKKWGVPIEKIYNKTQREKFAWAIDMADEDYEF
Method in brief: (§5)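 Recombinant human topo I, 1 unit (the amount that fully relaxes supercoiled pBR322), with 100 ng pBR322 DNA at 37 °C for 30 min in 10 mM Tris-HCl pH 7.9, 150 mM NaCl, 0.1% BSA. Compounds were screened at 100 µM, and those above 30% inhibition were retested at 20 µM. Products ran on 1% agarose at 15 V for 7 h in TAE with ethidium bromide staining. Mean ± S.D. from three experiments in triplicate.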

[10] = Antiproliferative activity against HFL1 cells after 72 hrs by CCK8 assay; type: cell-based; details: Homo sapiens, HFL1, 72 h; method in brief: as §2
[11] = Antiproliferative activity against human T47D cells after 72 hrs by CCK8 assay; type: functional, cell-based; method in brief: as §2
[12] = Antiproliferative activity against human HeLa cells after 72 hrs by CCK8 assay; type: functional, cell-based; method in brief: as §2
[13] = biological target: T1, DNA topoisomerase 1 (Homo sapiens); assay: Inhibition of human DNA topoisomerase-1 at 20 uM using supercoiled pBR322 DNA as substrate after 30 mins by ethidium bromide staining based agarose gel electrophoresis relative to control; method in brief: as §5
Homo sapiens [14] = species: Homo sapiens; assay: Inhibition of DNA topoisomerase catalytic activity in human T47D nuclear extract at 50 uM using supercoiled pBR322 DNA as substrate after 24 hrs by ethidium bromide staining based agarose gel electrophoresis relative to control; method in brief: as §4
[15] = Antiproliferative activity against human HCT15 cells after 72 hrs by CCK8 assay; type: functional, cell-based; details: HCT-15, 72 h; method in brief: as §2
[16] = biological target: DNA topoisomerase 2-alpha (Homo sapiens) (UniProt P11388); assay: Inhibition of human DNA topoisomerase-2alpha at 20 uM using supercoiled pBR322 DNA as substrate after 30 mins by ethidium bromide staining based agarose gel electrophoresis relative to control; method in brief: as §3

Sequence of DNA topoisomerase 2-alpha (Homo sapiens) (P11388 whole entry): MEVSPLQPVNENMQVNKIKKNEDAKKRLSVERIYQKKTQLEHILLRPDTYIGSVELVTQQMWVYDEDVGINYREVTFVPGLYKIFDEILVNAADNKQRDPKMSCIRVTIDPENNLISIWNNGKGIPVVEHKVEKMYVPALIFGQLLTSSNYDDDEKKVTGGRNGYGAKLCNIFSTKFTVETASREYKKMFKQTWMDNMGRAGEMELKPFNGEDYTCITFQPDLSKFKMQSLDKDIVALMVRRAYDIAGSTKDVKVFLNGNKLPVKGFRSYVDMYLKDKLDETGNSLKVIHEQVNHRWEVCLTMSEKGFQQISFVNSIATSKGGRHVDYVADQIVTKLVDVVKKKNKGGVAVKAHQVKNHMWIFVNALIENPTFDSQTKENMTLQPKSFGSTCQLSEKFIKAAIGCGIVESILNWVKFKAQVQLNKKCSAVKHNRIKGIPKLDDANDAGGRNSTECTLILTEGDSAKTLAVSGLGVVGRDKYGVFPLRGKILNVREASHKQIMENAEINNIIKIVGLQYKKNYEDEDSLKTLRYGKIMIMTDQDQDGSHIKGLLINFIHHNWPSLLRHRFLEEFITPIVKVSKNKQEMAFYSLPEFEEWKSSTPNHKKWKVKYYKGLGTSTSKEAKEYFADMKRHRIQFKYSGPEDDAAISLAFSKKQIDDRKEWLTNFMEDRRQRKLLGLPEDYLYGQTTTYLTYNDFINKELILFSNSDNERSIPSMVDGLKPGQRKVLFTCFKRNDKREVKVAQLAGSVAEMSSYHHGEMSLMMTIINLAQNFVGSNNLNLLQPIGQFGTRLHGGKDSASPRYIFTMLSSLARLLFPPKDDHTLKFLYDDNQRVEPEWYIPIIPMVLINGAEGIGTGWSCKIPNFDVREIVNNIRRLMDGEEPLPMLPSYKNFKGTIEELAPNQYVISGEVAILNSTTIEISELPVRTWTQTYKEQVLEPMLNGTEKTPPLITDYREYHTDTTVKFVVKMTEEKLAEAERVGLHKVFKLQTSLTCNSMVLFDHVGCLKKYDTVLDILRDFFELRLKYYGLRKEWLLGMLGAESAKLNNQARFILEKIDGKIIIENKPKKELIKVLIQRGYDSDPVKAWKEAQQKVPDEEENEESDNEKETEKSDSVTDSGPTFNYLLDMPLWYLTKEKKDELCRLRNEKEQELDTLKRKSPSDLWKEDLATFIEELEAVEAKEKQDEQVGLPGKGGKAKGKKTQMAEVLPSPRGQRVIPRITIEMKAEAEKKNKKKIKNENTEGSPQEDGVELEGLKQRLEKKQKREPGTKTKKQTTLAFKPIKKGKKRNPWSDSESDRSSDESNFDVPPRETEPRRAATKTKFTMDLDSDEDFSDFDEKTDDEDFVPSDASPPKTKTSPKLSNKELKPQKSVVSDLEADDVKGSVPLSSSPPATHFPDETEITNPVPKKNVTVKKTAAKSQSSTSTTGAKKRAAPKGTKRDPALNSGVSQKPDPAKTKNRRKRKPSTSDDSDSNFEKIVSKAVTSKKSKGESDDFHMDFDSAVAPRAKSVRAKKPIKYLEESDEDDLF

SMILES	inhibition [1]	inhibition [2]	inhibition [3]	IC50 [4]	inhibition [5]	inhibition [6]	inhibition (Homo sapiens [7])	IC50 [8]	inhibition [9]	IC50 [10]	IC50 [11]	IC50 [12]	inhibition [13]	inhibition (Homo sapiens [14])	IC50 [15]	inhibition [16]
CO[C@@H]1[C@@H](OC(N)=O)[C@@H](O)[C@H](Oc2ccc3c(O)c(NC(=O)c4ccc(O)c(CC=C(C)C)c4)c(=O)oc3c2C)OC1(C)C	33.3%	22.7%	55.9%	–	–	–	–	–	–	–	–	–	–	–	–	–
Oc1ccc(-c2cc(-c3ccco3)nc3c2Cc2ccccc2-3)cc1	–	–	0%	3.47 µM	95.1%	Active	34.3%	3.74 µM	69.7%	7.99 µM	0.95 µM	3.96 µM	53.5%	97%	3.12 µM	92.2%
